The values that follow come from ChEMBL document CHEMBL4118142, “Novel amidrazone derivatives: Design, synthesis and activity evaluation” (Bioorg Med Chem, 2018).

The nature of data set [1]: Cytotoxicity against rat articular chondrocytes assessed as decrease in cell viability at 1.563 to 25 uM after 24 hrs by MTT assay. The essentials: (§1)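 Primary rat articular chondrocytes were seeded at 5 × 10^3 cells/well and incubated 24 h in DMEM with 10% FBS. They were then exposed to compound for 24 h. MTT (5 mg/mL stock) was added for 4 h at 37 °C, formazan was dissolved in DMSO, and OD was read at 492 nm against a cell-free blank. Run in triplicate, three independent experiments, means ± SE.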
For orientation: Tetrazolium assays rely on reduction of a dye to a coloured formazan, in cell work by metabolically active cells.

In data set [2] the target is T1, Acid-sensing ion channel 1 (Rattus norvegicus) (UniProt P55926).
T1 sequence (whole entry): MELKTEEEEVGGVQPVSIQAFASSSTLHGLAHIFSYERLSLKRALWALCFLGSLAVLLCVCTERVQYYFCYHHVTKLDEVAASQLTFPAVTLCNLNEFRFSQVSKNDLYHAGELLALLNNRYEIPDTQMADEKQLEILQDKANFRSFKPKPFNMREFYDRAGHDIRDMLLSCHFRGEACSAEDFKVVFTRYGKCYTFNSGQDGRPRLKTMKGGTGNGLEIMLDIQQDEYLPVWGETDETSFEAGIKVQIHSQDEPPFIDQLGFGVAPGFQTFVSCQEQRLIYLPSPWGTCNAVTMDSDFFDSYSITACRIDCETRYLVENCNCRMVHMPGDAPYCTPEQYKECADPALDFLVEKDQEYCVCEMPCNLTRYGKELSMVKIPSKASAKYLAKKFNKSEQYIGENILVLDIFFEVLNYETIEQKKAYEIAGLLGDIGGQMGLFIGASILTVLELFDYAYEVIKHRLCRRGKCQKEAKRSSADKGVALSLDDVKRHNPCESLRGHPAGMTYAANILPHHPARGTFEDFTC
The data set is described as follows: Inhibition of acid-induced ASIC1a protein expression in rat articular chondrocytes at 1.563 to 25 uM pretreated for 24 hrs followed by acid medium stimulation at pH 6 for 3 hrs by Western blot analysis. It is filed as cell-based. The essentials: (§2)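 Primary rat articular chondrocytes in DMEM/10% FBS at 37 °C, 5% CO2 were pretreated with compound for 24 h, then stimulated with acidic medium (pH 6.0) for 3 h. Cells kept at pH 7.4 served as control. Cells were PBS-washed and lysed, and ASIC1a was measured by Western blot with β-actin as internal control. Mean ± SD of three independent experiments.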
For orientation: In western blotting, separated proteins are transferred to a membrane and probed.

Data set [3] deals with T1, Acid-sensing ion channel 1 (Rattus norvegicus). Put plainly: Inhibition of ASIC1a in rat articular chondrocytes assessed as decrease in acid-induced intracellular calcium level at 25 uM pretreated with compound followed by acid medium stimulation in presence of voltage gated calcium channel inhibitor nimodipine after 24 hrs by Fluo-3AM dye based laser scanning confocal microscopy relative to control. It is filed as cell-based. The essentials: (§3)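 Primary rat articular chondrocytes (1 × 10^5 cells) were grown 24 h, then loaded with 10 μM Fluo-3-AM plus 0.02% Pluronic F-127 for 30 min at 37 °C and washed. Nimodipine (5 μM) was present in the extracellular fluid. Cells were perfused with D-Hank's containing compound, then with Hank's solution at pH 6.0. Confocal fluorescence (ex 488, em 525 nm) was imaged up to 5 min. Result reported as % inhibition of Ca2+ fluorescence intensity.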
On the technique in general: A change in cytosolic calcium serves as a functional read-out for many receptors and channels.

Data set [4] in a line: Cytotoxicity against rat articular chondrocytes assessed as decrease in cell viability at 3.125 to 25 uM after 24 hrs by MTT assay. In outline:
as §1

Data set [5] concerns the target T1, Acid-sensing ion channel 1 (Rattus norvegicus). The data set is described as follows: Inhibition of acid-induced ASIC1a protein expression in rat articular chondrocytes at 3.125 to 50 uM pretreated for 24 hrs followed by acid medium stimulation at pH 6 for 3 hrs by Western blot analysis. It is filed as cell-based. In outline:
as §2

Data set [6] in a line: Cytotoxicity against rat articular chondrocytes assessed as decrease in cell viability at 50 uM after 24 hrs by MTT assay. In outline:
as §1

Data set [7] addresses T1, Acid-sensing ion channel 1 (Rattus norvegicus). Put plainly: Inhibition of ASIC1a in rat articular chondrocytes assessed as decrease in acid-induced intracellular calcium level at 50 uM pretreated with compound followed by acid medium stimulation in presence of voltage gated calcium channel inhibitor nimodipine after 24 hrs by Fluo-3AM dye based laser scanning confocal microscopy relative to control. It is filed as cell-based. The essentials: as §3

The target in data set [8] is T2, Acid-sensing ion channel 1 (Rattus norvegicus, UniProt P55926).
T2 sequence (P55926 whole entry): T1 sequence (whole entry)
The data set is described as follows: Inhibition of ASIC1 in Sprague-Dawley rat articular chondrocytes assessed as decrease in acid-induced intracellular calcium level by Fluo-3AM dye based laser scanning confocal microscopy. It is filed as cell-based. The essentials: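 Primary rat articular chondrocytes were seeded at 1 × 10^5 cells and used after 24 h. Cells were loaded with 10 µM Fluo-3-AM plus 0.02% Pluronic F-127 for 30 min at 37 °C, washed, and kept with 5 µM nimodipine in the extracellular fluid. They were perfused with D-Hank's, then compound, then pH 6.0 Hank's. Confocal readout at ex 488/em 525 nm over 5 min gave the fluorescence-intensity inhibition rate.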

In data set [9] the target is T2, Acid-sensing ion channel 1. Put plainly: Inhibition of ASIC1a in rat dorsal root ganglion neurons assessed as reduction in peak current preincubated for 120 secs followed by acid medium stimulation at pH 5.5 for 3 secs by automated patch clamp electrophysiology assay.

The structures appear in SMILES notation. Active and inactive are the calls of the source. No cut-off for these calls is given here.

Take `N=C(NN)c1ccc2cc(/C=C/c3cccc(Cl)c3)ccc2c1`: in data set [1], the Activity result is listed as “Non-Toxic”. The “inhibition of ASIC1a protein expression (active/not active)” value (from here on “inhibition … (active/not active)”) in data set [2] was “Active”. Further, in data set [3], the inhibition worked out at 59.5%.

Regarding `N=C(NN)c1ccc2cc(/C=C/c3cccc(F)c3)ccc2c1`, the Activity result in data set [1] is on record as “Non-Toxic”. Also, the “inhibition … (active/not active)” value in data set [2] was “Active”.

In the case of `COc1ccc(/C=C/c2ccc3cc(C(=N)NN)ccc3c2)cc1`, in data set [4], the Activity entry is listed as “Non-Toxic”. The inhibition result in data set [5] was “Active”. In addition, the inhibition in data set [3] came to 68.9%.

With `N=C(NN)c1ccc2cc(/C=C/c3ccccc3)ccc2c1`, the Activity entry in data set [1] is on record as “Non-Toxic”. For the same compound, the “inhibition … (active/not active)” value in [2] is “Active”. Besides, in data set [3], the inhibition amounted to 33.4%.

As to `Cc1ccc(/C=C/c2ccc3cc(C(=N)NN)ccc3c2)cc1`, in data set [6], the Activity entry was “Toxic”. Also, the inhibition result in data set [5] is “Active”. Also, in data set [7], the inhibition worked out at 63.2%.

As to `N=C(N)NC(=O)c1nc(Cl)c(N)nc1N` [AMILORIDE], the IC50 in data set [8] worked out at 30.2 µM.

With `N=C(NN)c1ccc2cc(/C=C/c3ccccc3F)ccc2c1`, the Activity entry in [1] is “Non-Toxic”. The “inhibition … (active/not active)” value in data set [2] was “Active”. Moreover, the inhibition in [3] came to 52.1%.

In the case of `N=C(NN)c1ccc2cc(/C=C/c3ccc(F)cc3)ccc2c1`, the Activity result in data set [1] is recorded as “Non-Toxic”. For the same compound, the “inhibition … (active/not active)” value in [2] was “inactive”.

Consider `CC(C)C1c2cc(C3CC3c3ccc4cc(C(=N)N)ccc4c3)ccc2CCN1C` (centres undefined), for which the IC50 in [9] was determined as 2 µM.

As for `N=C(NN)c1ccc2cc(/C=C/c3ccc(Cl)cc3)ccc2c1`, in [4], the Activity entry is “Non-Toxic”. The inhibition entry in [5] was “Active”. In data set [7], the inhibition came out at 20.8%.

The term inhibition denotes the drop in the measured response relative to a control, in per cent. A word on the IC50: it is the concentration needed to halve the response being measured.
